Assay outcomes from PubChem.
CRFR2-BP antag: antagonists of CRF-binding protein/CRF-R2 receptor complex | HEK293 CRF-R2/CRF-BP, CRF-induced calcium fluorescence | inhibition, % at 11.8 µM | 350,000 tested, 0.59% active | AID 588475;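 active = inhibition of the ligand-induced calcium signal above about 50% at the single tested concentration, limit read from the data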
HNF4A DNA FP: change in binding of human HNF4 alpha to DNA. 360,000 tested, 0.3% active. HNF4a-FITC DNA binding, fluorescence polarization, 1 h. activity change, % at 10 µM. P41235; in the data active = activity change above about 30%, passing the limit was not always enough
Rpn11 inh: Rpn11 (human) deubiquitinase inhibition. AID 588493. human 26S proteasome, Ub4-pepOG fluorescence polarization; 20S core pre-blocked with epoxomicin. 360,000 tested, 0.59% active. calls only at 20 µM;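 active = inhibition at 20 µM, scaled to each plate's controls, above about 33%, limit read from the data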
CRFBP-R2 agonist: CRF-BP/CRF-R2 complex agonism; 350,000 tested, 0.46% active; activation, % at 13.2 µM; HEK293 CRF-R2/CRF-BP, calcium dye fluorescence (FLIPR); percent of saturating CRF peptide response; AID 588473;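 active = activation of at least 50%, plus an integration ratio under a set limit after plate pattern correction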
TPT1 inh: C. albicans TPT1 enzyme inhibition. recombinant caTPT1, FP RNA substrate dephosphorylation. inhibition, % at 5 µM. 300,000 tested, 0.81% active;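 active = inhibition above the mean of all tested compounds plus 3 SD, set per screening campaign, cut at about 24% in these data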
CSN inh: inhibitors of human CSN-mediated cullin deneddylation | Q92905 | Purified CSN, SCF-Nedd8-OG deneddylation, fluorescence polarization | inhibition, % at 12.5 µM | 360,000 tested, 0.38% active;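 active = pattern-corrected inhibition above about 35%, with an unprinted fluorescence ratio check between 0.5 and 1.5, limit read from the data, passing the limit was not always enough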
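Assay system: HEK293T-derived human Csn5 enzyme; quantity: 0.24 nM enzyme; medium: Tris/NaCl/DTT buffer, pH 7.5; also added: substrate SCFSkp2-Nedd8OG, 10 nM; doses: 12.5 µM compound; schedule: 90 min reaction at room temperature; signal: FP; read-out: % inhibition of substrate cleavage by Csn5; benchmarks: substrate-only high control, full reaction low control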
TPT1 inh confirm: TPT1 (C. albicans) inhibition, confirmation; inhibition, % at 5 µM; 2,400 tested, 74% active; shares compounds with TPT1 inh; AID 2149; recombinant caTPT1, fluorescence polarization, RNase T1 coupled;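 active = inhibition above the primary screen limit, the mean inhibition of all tested compounds plus 3 SD, cut at about 25% in these data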
RNase T1 inh: blocks Aspergillus oryzae RNase T1, a TPT1 counter-screen | RNase T1 cleavage, fluorescence polarization, 1536-well | AID 2153 | shares compounds with TPT1 inh | inhibition, % at 5 µM | 2,400 tested, 83% active;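 active = inhibition above the solvent-only control well mean plus 3 SD, limit set per screening run, cut at about 23% in these data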;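 also: inhibitors block cleavage so intact labeled substrate keeps polarization high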
Rpn11 confirm: Rpn11 inhibition confirmation, single concentration; inhibition, % at 20 µM; 1,900 tested, 29% active; shares compounds with Rpn11 inh; purified human 26S proteasome, Ub4-pepOG fluorescence polarization; proteasome pretreated with epoxomicin
MMP-2 counter: counter-screen for RPN11 inhibitors: inhibition of human MMP-2; inhibition, % at 20 µM; shares compounds with Rpn11 inh; recombinant MMP-2, FRET peptide cleavage fluorescence; 1,900 tested, 4% active;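 also: human MMP-2 activated beforehand with APMA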
Thrombin inh: blocks bovine thrombin, flagging nonselective RPN11 hits; shares compounds with Rpn11 inh; 1,900 tested, 13% active; inhibition, % at 20 µM; AID 602333; bovine thrombin cleavage of Ub4-pepOG, fluorescence polarization;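 active = mean inhibition at least 40% at 20 µM, or signal 3 deviations below plate average, so some actives read negative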
Target sequence (P00735 whole entry, looked up): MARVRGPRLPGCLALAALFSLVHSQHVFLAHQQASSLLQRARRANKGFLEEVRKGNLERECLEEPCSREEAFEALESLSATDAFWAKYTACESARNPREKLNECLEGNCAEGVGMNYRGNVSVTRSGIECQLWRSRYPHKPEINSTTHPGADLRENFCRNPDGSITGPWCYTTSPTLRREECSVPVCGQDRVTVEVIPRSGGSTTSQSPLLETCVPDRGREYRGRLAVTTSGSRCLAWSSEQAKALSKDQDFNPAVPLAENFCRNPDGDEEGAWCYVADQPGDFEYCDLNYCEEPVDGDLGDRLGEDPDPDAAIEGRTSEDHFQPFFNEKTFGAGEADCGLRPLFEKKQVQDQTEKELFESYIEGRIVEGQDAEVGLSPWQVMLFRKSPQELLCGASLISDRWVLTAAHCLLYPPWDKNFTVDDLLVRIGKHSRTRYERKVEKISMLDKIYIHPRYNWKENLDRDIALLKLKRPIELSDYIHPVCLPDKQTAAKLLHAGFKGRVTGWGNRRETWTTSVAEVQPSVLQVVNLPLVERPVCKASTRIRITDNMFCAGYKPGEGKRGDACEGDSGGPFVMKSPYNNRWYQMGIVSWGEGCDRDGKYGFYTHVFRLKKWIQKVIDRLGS
HNF4a DNA conf: change in binding of human HNF4 alpha to DNA, retest; shares compounds with HNF4A DNA FP; HNF4A-FITC DNA binding, fluorescence polarization, 1 h; activity change, % at 12.5 µM; 210 tested, 99% active; AID 1224897; call rule not given here
Of the large screens only hits and unclear results are named; the others gave an inactive call (follow-up assays come after a bar, where shown). Hits are enriched below; roughly 2.3% of the tested compounds scored in any of these assays. Rule as the data show it, unless noted: active = inhibition above about 40%; inactive = the rest.

COC(=O)C1=C(c2cccc(OCc3ccccc3)c2)C[C@@H]2CC[C@H]1N2C(=O)NCc1cccc(F)c1	none (no result: TPT1 inh)
CCCCC(=O)N/N=C/c1c(O)n(Cc2ccc(F)cc2)c(=O)[nH]c1=O	Rpn11 inh active | Rpn11 confirm inactive | MMP-2 counter inactive | Thrombin inh inactive
CN1CC(C(=O)c2cccc(C(F)(F)F)c2)C(c2ccc(Cl)cc2)C1 (centres undefined)	none
CCOc1ccccc1-n1c(O)c(C=Nc2c(C)n(C)n(-c3ccccc3)c2=O)c(=O)[nH]c1=O	none
CN(C)CCCN=Cc1c(O)n(CCc2ccccc2)c(=O)[nH]c1=O	HNF4A DNA FP 43.0, Rpn11 inh active, TPT1 inh 72.5 | TPT1 inh confirm 65.0 | RNase T1 inh 82.1 | Rpn11 confirm 78.6 | MMP-2 counter inactive | Thrombin inh 62.3 | HNF4a DNA conf 60.4
COc1ccc(OC)c(-n2c(O)c(C=Nc3c(C)n(C)n(-c4ccccc4)c3=O)c(=O)[nH]c2=S)c1	Rpn11 inh active | Rpn11 confirm 40.7 | MMP-2 counter inactive | Thrombin inh inactive
CC1(C)C(C(=O)N2CCN(c3ccc(Cl)cc3)CC2)C1(C)C	Rpn11 inh active | Rpn11 confirm inactive | MMP-2 counter inactive | Thrombin inh inactive
c1ccc(-n2ccnc2)cc1	none
CCCc1c(C)nc(-c2ccc(C)cc2)nc1OC(=O)N(C)C	none
CN1C(=O)C(=Cc2coc3ccccc3c2=O)C(=O)N(C)C1=O	none
O=C(Cc1ccccc1)Oc1cccc(N2C(=O)CCC2=O)c1	none
NC(N)=N/N=C/c1ccc(N(c2ccccc2)c2ccccc2)cc1	Rpn11 inh active | Rpn11 confirm 71.1 | MMP-2 counter inactive | Thrombin inh inactive
COc1ccc(N2C(=O)/C(=C/c3ccc(C)o3)C(=O)NC2=S)cc1	Rpn11 inh active (no result: TPT1 inh) | Rpn11 confirm 61.1 | MMP-2 counter 55.7 | Thrombin inh 62.7
CN1C(=O)C(=Cc2ccc(Sc3ccccc3)o2)C(=O)N(C)C1=O	Rpn11 inh active | Rpn11 confirm inactive | MMP-2 counter inactive | Thrombin inh inactive
CCCCn1c(O)c(/C=N/N2CCCCC2c2cccnc2)c(=O)[nH]c1=S (centres undefined)	none
O=C(Nc1ccc(Cl)cc1)N1CC1	none (no result: TPT1 inh)
O=C1NC(=O)N(c2ccc(Cl)cc2)C(=O)/C1=C\c1ccc(Sc2nc3ccccc3[nH]2)o1	Rpn11 inh active | Rpn11 confirm 73.5 | MMP-2 counter inactive | Thrombin inh 48.7
O=c1c2ccccc2nc(N2CCCC2)n1-c1ccccc1	none
Cc1ccc(-n2c(O)c(/C=N/N3CCCCC3c3cccnc3)c(=O)[nH]c2=S)cc1 (centres undefined)	Rpn11 inh active | Rpn11 confirm 51.5 | MMP-2 counter inactive | Thrombin inh inactive
Cn1c(=O)c2c(nc(N/N=C/c3c(O)n(C4CCCCC4)c(=S)[nH]c3=O)n2C)n(C)c1=O	Rpn11 inh active | Rpn11 confirm inactive | MMP-2 counter inactive | Thrombin inh inactive
CN(C)c1ccc(C(=O)c2ccc(N(C)C)cc2)cc1	none
